In test [1] the target is DNA topoisomerase 2-alpha (Homo sapiens) (UniProt P11388). Briefly: Inhibition of human topoisomerase 2alpha expressed in Escherichia coli assessed as reduction in supercoiled pBR322 plasmid DNA relaxation at 50 to 100 uM after 10 to 15 mins by ethidium bromide staining based agarose gel electrophoresis. An outline of the steps: (§1)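 Relaxation assay with 500 ng supercoiled pBR322 DNA and 1 unit of human Topo I or Topo II in reaction buffer (20 µL), run at 37 °C for 10-15 min. Reaction stopped with loading buffer, then 1% agarose gel in TAE at 80 V for 0.5 h. Gel stained with ethidium bromide and bands viewed under UV. Camptothecin (Topo I) and m-AMSA (Topo II) served as references.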
Sequence of DNA topoisomerase 2-alpha (Homo sapiens) (P11388 whole entry): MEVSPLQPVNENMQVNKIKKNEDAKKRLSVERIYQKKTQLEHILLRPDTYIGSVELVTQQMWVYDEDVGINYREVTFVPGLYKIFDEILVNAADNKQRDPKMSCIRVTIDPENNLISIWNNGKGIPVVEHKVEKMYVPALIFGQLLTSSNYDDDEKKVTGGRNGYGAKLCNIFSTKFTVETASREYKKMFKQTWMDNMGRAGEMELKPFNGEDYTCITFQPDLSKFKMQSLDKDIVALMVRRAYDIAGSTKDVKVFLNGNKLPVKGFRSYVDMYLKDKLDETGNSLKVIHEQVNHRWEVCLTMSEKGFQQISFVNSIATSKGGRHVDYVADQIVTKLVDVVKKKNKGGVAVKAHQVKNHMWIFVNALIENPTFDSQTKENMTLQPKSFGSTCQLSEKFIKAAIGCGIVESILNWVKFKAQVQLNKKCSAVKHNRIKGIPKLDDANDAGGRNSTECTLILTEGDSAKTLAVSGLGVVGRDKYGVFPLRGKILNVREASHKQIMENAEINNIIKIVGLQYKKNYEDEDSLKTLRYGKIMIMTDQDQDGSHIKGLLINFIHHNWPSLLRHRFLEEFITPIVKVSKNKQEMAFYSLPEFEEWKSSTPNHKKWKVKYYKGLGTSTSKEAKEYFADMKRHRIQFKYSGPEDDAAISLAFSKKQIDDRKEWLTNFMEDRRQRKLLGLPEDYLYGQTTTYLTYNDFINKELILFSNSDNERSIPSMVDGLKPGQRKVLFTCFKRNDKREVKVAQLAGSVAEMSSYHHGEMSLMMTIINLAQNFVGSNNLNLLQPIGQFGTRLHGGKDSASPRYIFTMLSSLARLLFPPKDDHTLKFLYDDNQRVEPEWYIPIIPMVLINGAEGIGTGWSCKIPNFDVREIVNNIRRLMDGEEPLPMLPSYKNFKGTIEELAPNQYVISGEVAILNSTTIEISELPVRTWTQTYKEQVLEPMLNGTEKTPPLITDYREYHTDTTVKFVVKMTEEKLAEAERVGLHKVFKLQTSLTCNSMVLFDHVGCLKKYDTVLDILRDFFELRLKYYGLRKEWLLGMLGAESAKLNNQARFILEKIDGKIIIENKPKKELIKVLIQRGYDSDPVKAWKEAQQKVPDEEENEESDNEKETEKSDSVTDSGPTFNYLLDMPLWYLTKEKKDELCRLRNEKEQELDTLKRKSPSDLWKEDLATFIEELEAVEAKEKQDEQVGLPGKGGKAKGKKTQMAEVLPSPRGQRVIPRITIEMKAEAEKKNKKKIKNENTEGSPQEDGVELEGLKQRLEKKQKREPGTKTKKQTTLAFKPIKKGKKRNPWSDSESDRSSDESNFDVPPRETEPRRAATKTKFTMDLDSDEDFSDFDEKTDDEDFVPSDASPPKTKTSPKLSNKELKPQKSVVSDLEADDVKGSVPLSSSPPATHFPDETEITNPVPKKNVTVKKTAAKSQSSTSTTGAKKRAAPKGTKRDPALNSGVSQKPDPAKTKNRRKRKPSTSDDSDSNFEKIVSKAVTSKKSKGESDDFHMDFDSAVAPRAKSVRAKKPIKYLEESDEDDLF

Test [2] deals with Calf thymus DNA. As to the kind of experiment: Binding affinity to calf thymus DNA by UV-Vis absorption spectral analysis. The conditions noted are these: Bos taurus. The format is nucleic-acid assay. The method in brief:
(§2)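 Compound held at 10 μM and titrated with increasing calf thymus DNA in Tris-HCl buffer (pH 7.4). UV–visible absorption spectra recorded, and absorbance changes plotted against DNA concentration.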

A further test concerns MDA-MB-231. Briefly: Antiproliferative activity against human MDA-MB-231 cells after 48 hrs by MTT assay. The format is functional, cell-based. Particulars: MDA-MB-231, 48 h. An outline of the steps:
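Cells seeded at 5-10 × 10^3 per well and left 12 h at 37 °C, then given a range of concentrations (DMSO as blank) for 48 h. MTT (5 mg/mL) added for 4 h, formazan dissolved in DMSO, absorbance read at 490 nm. IC50 taken from dose-response curves of at least three independent experiments, mean ± SD.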
In general terms: Tetrazolium assays rely on reduction of a dye to a coloured formazan, in cell work by metabolically active cells.

The subject of another test is HCT-116. Briefly: Antiproliferative activity against human HCT116 cells after 48 hrs by MTT assay. The format is functional, cell-based. Particulars: HCT-116, 48 h.
The next test addresses Histone deacetylase 1 (Homo sapiens, UniProt Q13547). As to the kind of experiment: Inhibition of HDAC1 (unknown origin) using Ac-peptide as substrate pretreated for 15 mins followed by substrate addition and measured after 1 hr by fluorescence assay.
The test system of test [3] is U-937. As to the kind of experiment: Antiproliferative activity against human U937 cells after 48 hrs by MTT assay. The format is functional, cell-based. The conditions noted are these: U-937, 48 h.
The target of test [4] is T1, Protein deacetylase HDAC6 (Homo sapiens, UniProt Q9UBN7).
T1 sequence (Q9UBN7 whole entry): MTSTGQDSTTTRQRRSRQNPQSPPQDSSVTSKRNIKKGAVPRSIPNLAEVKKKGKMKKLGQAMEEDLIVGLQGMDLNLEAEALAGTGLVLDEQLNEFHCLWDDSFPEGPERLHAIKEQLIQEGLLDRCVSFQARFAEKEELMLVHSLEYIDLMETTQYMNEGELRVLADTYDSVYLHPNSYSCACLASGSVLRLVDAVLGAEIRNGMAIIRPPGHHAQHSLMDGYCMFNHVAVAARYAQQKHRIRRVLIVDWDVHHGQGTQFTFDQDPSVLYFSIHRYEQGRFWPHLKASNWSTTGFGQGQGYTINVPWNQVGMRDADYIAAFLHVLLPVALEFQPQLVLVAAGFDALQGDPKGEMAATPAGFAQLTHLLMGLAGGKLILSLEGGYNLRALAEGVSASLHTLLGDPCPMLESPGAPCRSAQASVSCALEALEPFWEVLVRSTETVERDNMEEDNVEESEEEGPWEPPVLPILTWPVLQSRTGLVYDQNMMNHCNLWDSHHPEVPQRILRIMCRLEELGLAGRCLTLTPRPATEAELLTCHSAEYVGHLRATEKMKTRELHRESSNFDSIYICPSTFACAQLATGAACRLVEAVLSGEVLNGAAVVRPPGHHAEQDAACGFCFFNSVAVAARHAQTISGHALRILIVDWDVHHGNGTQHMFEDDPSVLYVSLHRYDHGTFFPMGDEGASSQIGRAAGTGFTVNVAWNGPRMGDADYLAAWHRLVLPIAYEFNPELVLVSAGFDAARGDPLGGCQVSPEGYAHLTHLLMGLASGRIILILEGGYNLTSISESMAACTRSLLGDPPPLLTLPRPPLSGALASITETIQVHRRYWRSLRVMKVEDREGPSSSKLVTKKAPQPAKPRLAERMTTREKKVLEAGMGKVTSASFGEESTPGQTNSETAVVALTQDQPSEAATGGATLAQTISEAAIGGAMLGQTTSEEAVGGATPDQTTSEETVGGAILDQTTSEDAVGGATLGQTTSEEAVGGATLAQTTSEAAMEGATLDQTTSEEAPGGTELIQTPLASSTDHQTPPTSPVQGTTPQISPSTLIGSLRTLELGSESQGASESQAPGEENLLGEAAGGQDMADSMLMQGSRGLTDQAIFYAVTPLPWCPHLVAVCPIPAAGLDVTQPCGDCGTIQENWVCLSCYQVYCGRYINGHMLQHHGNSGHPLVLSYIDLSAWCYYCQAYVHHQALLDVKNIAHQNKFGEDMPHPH
Briefly: Inhibition of HDAC6 (unknown origin) using Ac-peptide as substrate pretreated for 15 mins followed by substrate addition and measured after 1 hr by fluorescence assay.

The target in test [5] is T2, DNA topoisomerase 1 (Homo sapiens) (UniProt P11387).
T2 sequence (whole entry): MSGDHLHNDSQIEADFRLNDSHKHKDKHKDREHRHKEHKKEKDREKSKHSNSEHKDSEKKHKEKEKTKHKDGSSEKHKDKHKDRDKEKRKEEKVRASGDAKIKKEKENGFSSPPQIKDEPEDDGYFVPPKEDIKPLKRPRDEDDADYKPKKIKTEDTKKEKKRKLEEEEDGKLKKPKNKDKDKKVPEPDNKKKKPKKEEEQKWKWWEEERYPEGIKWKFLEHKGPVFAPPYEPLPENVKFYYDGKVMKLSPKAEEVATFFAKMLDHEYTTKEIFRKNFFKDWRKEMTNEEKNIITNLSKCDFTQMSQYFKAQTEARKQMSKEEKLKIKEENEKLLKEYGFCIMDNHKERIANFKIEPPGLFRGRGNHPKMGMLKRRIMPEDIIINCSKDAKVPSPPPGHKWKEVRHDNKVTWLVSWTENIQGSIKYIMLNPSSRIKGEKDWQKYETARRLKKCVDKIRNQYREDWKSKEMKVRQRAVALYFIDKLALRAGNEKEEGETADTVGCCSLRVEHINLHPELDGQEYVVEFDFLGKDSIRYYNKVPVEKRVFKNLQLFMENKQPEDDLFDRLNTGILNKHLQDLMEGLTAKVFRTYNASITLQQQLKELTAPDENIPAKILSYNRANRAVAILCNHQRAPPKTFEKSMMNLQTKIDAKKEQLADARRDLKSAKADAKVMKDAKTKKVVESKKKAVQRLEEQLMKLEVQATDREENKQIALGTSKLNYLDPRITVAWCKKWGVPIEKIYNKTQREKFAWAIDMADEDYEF
Briefly: Inhibition of human topoisomerase 1 assessed as reduction in supercoiled pBR322 plasmid DNA relaxation at 100 uM after 10 to 15 mins by ethidium bromide staining based agarose gel electrophoresis. The method in brief: as §1

Test [6] concerns Calf thymus DNA. As to the kind of experiment: Binding affinity to calf thymus DNA by fluorescence emission spectral analysis. Format: nucleic-acid assay. The conditions noted are these: Bos taurus.
For test [7], the system named is U-937. As to the kind of experiment: Induction of apoptosis in human U937 cells assessed as increase in cleaved caspase 8 levels up to 2.5 uM after 36 hrs by Western blot analysis. The format is functional, cell-based. An outline of the steps: (§3)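 U937 cells exposed to 0, 0.1, 0.5, 1 and 2.5 μM for 36 h. Cells lysed at 0 °C for 0.5 h, protein measured by BCA, and lysates run on 12% SDS-PAGE and transferred to PVDF. Blocking in 5% milk, primary antibodies (1:1000) at 4 °C overnight, HRP secondary for 2 h, ECL detection.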
On the technique in general: A western blot detects proteins with antibodies after separation by electrophoresis.

The subject of test [8] is Calf thymus DNA. As to the kind of experiment: Binding affinity to calf thymus DNA assessed as maximum absorption peak at 10 uM by UV-Vis absorption spectral analysis. The conditions noted are these: Bos taurus. Format: nucleic-acid assay. The method in brief:
as §2

For test [9], the system named is Calf thymus DNA. As to the kind of experiment: Binding affinity to calf thymus DNA assessed as assessed as bathochromic shift at 10 uM by UV-Vis absorption spectral analysis. Format: nucleic-acid assay. The conditions noted are these: Bos taurus. An outline of the steps:
as §2

For test [10], the system named is U-937. Briefly: Induction of apoptosis in human U937 cells assessed as increase in cleaved caspase 7 levels up to 2.5 uM after 36 hrs by Western blot analysis. The format is functional, cell-based. The method in brief: as §3
For test [11], the system named is U-937. Briefly: Induction of apoptosis in human U937 cells assessed as increase in cleaved caspase 9 levels up to 2.5 uM after 36 hrs by Western blot analysis. The format is functional, cell-based. An outline of the steps:
as §3

Test [12] relates to U-937. Briefly: Induction of apoptosis in human U937 cells assessed as increase in cleaved caspase 3 levels up to 2.5 uM after 36 hrs by Western blot analysis. The format is functional, cell-based. An outline of the steps:
as §3

The structures appear in SMILES notation. pIC50: −log10 of the molar value. Calls of active or inactive are those of the source. No cut-off for these calls is given here.

One may read the pIC50 as the negative decadic logarithm of the IC50, by convention in mol/L.

Sequence of Histone deacetylase 1 (Q13547 whole entry): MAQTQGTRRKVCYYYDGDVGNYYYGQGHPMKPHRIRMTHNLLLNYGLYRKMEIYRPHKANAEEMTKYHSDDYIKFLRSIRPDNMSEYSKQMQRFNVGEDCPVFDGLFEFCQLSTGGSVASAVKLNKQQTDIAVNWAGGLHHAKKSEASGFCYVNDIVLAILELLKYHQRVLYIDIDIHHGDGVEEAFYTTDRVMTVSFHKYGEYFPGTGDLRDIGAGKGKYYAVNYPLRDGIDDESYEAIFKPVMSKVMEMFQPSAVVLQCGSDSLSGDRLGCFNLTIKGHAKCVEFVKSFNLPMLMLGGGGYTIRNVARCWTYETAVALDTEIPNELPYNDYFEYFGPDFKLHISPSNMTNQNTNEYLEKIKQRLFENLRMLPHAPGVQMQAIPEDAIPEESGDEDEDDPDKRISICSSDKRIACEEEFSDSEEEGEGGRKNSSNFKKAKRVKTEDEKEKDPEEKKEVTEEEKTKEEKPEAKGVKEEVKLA

With `COc1cc(NS(C)(=O)=O)ccc1Nc1c2ccccc2nc2ccccc12` [AMSACRINE], in test [1], the inhibition entry is “Active”. The same compound showed a Kb in the test on Calf thymus DNA [2] of 1.36 ×10⁵ /M. Also, the pIC50 in the test on MDA-MB-231 is 5.00; in the test on HCT-116, greater than 6.00.
For `COc1ccc2nc3cc(Cl)ccc3c(Nc3cccc(-c4cn(CCCCCC(=O)NO)nn4)c3)c2c1`, the inhibition result in test [1] is “Active”. Besides, the pIC50 is 6.65 on Histone deacetylase 1, 5.53 with U-937 [3] and 7.88 in [4].
In the case of `O=C(CCCCCCn1cc(-c2cccc(Nc3c4ccccc4nc4ccccc34)c2)nn1)NO`, the inhibition result in test [1] is “Active”. In addition, the results for the pIC50 (at Histone deacetylase 1; with U-937 [3]; in test [4]) were 8.29, 5.91 and 8.30, respectively.
On to `COc1ccc2nc3cc(Cl)ccc3c(Nc3ccc(-c4cn(CCCCCC(=O)NO)nn4)cc3)c2c1`, for which the inhibition result in [1] was “Active”. Also, the values for the pIC50 (at Histone deacetylase 1; with U-937 [3]; in test [4]) were 6.51, 5.45 and 7.54, respectively.
For the compound `O=C(CCc1ccc(Nc2c3ccccc3nc3ccccc23)cc1)NO`, the inhibition result in [1] and in [5] was “Active” throughout. Moreover, the pIC50 at Histone deacetylase 1 was 6.87; with MDA-MB-231, 4.54; in the test on U-937 [3] it was 6.12; in test [4], 7.00; with HCT-116, 5.73.
For `O=C(CCCCCn1cc(-c2ccc(Nc3c4ccccc4nc4ccccc34)cc2)nn1)NO`, the inhibition entry in test [1] is “Active”. Moreover, the pIC50 at Histone deacetylase 1 is 8.09; with U-937 [3], 5.87; in [4], 8.59.
Compound `COC(=O)CCc1ccc(Nc2c3ccccc3nc3ccccc23)cc1` showed a pIC50 in the test with U-937 [3] of 5.41.
The compound `O=C(CCCCCCn1cc(-c2ccc(Nc3c4ccccc4nc4ccccc34)cc2)nn1)NOC1CCCCO1` (configuration not stated) gave a pIC50 with U-937 [3] of 4.67.
As to `O=C(CCCCCn1cc(-c2cccc(Nc3c4ccccc4nc4ccccc34)c2)nn1)NO`, the inhibition entry in [1] is “Active”. In addition, the pIC50 on Histone deacetylase 1 was 7.85; with U-937 [3], 5.57; in [4], 8.47.
As for `O=C(CCCCCCn1cc(-c2ccc(Nc3c4ccccc4nc4ccccc34)cc2)nn1)NO`, in the test with Calf thymus DNA [6], the Kq stood at 1.56 ×10⁵ /M. The inhibition entry in [1] was “Active”. Further, the result in the test on U-937 [7], in the test on Calf thymus DNA [9], in the test on U-937 [10], in the test on U-937 [11] and in the test with U-937 [12] was Active. The pIC50 on Histone deacetylase 1 is 8.41; with MDA-MB-231, 5.15; in the test on U-937 [3] it was 6.05; in test [4], 8.54; in the test on HCT-116, 5.68. Also, the Kb with Calf thymus DNA [2] turned out to be 1.67 ×10⁵ /M. For the same compound, the Activity in the test on Calf thymus DNA [8] was determined as 430 nm.
In the case of `COc1ccc2nc3cc(Cl)ccc3c(Nc3ccc(CCC(=O)NO)cc3)c2c1`, in test [1], the inhibition result was “Active”. The figures for the pIC50 (at Histone deacetylase 1; with U-937 [3]; in [4]) were 7.18, 5.95 and 7.09, respectively.
As to `O=C(CCCCCCC(=O)Nc1ccccc1)NO` [VORINOSTAT], the pIC50 in the test with MDA-MB-231 is 5.31.

The record behind these values is ChEMBL document CHEMBL4229424, “Design, synthesis and anticancer evaluation of acridine hydroxamic acid derivatives as dual Topo and HDAC inhibitors” (Bioorg Med Chem, 2018).
